# Where two headings read alike, the source gives them in different places.
# Columns and labels:
# P. falciparum = settings: read-out: IC50, antimalarial activity; cited from earlier work
# [1] = test system: knockout parasites (PfSR25−); settings: exposure for 24 h; cited from earlier work
# P. falciparum 3D7 [2] = type: cell-based, Plasmodium falciparum; settings: Plasmodium falciparum
# [3] = test system: Plasmodium falciparum 3D7; assay: Drug effects on erythrocytic cycle phases in synchronized cultures; type: cell-based
# Procedure, shortened: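 Sorbitol-synchronized P. falciparum 3D7 at 1% parasitaemia and 2% haematocrit received test compound (150 nM), chloroquine (150 nM) or 0.1% DMSO at 0, 12 or 24 h post-synchronization. Samples were taken at 12, 24, 36 and 48 h and stained for 30 min in HEPES-buffered Hank's with 1 µM Hoechst and […] thiazole orange. Flow cytometry gated rings, trophozoites and schizonts on DNA/RNA signal. Data are mean ± SD from one triplicate experiment.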
# [4] = target: P. falciparum PfSR25− (serpentine receptor 25 knockout strain); assay: Comparative IC50 screening, 3D7 versus serpentine receptor 25 knockout strain; type: cell-based, Plasmodium falciparum; settings: 72 h, 0.0019–2 µM, Student's t test
# Procedure, shortened: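 Asynchronous 3D7 and PfSR25− cultures (37 °C, 90% N2/5% O2/5% CO2) at 0.3% parasitaemia and 2% haematocrit were exposed for 72 h to eleven final concentrations. Controls were 0.13% DMSO and chloroquine 0.2441–250 nM. Cells were stained with SYBR Green-I (1:10,000) plus MitoTracker Deep Red (50 nM) for 20 min at 37 °C and read by flow cytometry. Survival was taken relative to DMSO, in triplicate over three experiments. IC50 ± SEM came from dose–response curves.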
# [5] = test system: P. falciparum gametocytes; settings: read-out: IC50 against P. falciparum gametocytes; cited from earlier work
# [6] = Cytotoxicity of the compounds in HEK293 cells; type: cell-based, human; settings: human, HEK293 cells
# Procedure, shortened: (§1)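 HEK293 cells (passages 7–12, grown in DMEM with 10% FBS and penicillin/streptomycin at 37 °C, 5% CO₂) were trypsinized and seeded at 10^4 cells/well. They were exposed to test compound or DMSO vehicle for 72 h. MTT (5 mg/mL reagent) was then added for 3 h, and the formazan was dissolved in DMSO. Absorbance was read at 570 nm and dose–response curves were fitted. Each condition was run in triplicate in 3 independent experiments.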
# HEK293 cells = assay: Cytotoxicity of the compounds in HEK293 cells; type: cell-based, human; settings: MTT, 72 h, 0.0019–2 µM
# Procedure, shortened: as §1
# P. falciparum 3D7 [7] = settings: cited from earlier work
# [8] = 3D7, 72 h, read-out: IC50 (nM) 3D7, Table 1, asynchronous culture, 72 h, 0.0019–2 µM, ± standard error of the mean
molecule,measurement,setting,value
"CCCN(CCC)C1CCc2cccc(O)c2C1 (stereo not shown) [8-OH-DPAT, 8-hydroxy-N-(di-n-propyl)-aminotetralin]",IC50,P. falciparum,400 nM
"CCN(CC)CCCC(C)Nc1ccnc2cc(Cl)ccc12 (stereo not shown) [Chloroquine, reference compound]",parasitaemia of knockout parasites (PfSR25−) versus wild-type (3D7),[1],significantly reduced parasitaemia compared with that of wild-type parasites (3D7)
same,IC50,P. falciparum 3D7 [2]; [8],11.3 ± 0.7 nM
same,ring phase parasites at the 36 h time point,"[3]; 150 nM added 12 h after synchronization, % parasitaemia, n = 3",0.30 ± 0.17%
same,parasitaemia at the 36 h time point,"[3]; 150 nM added 12 h after synchronization, n = 3",1.55 ± 0.87%
same,parasites developed into schizonts at the 24 h time point,"[3]; added at 0 h, control 18%",less than 0.5%
"CN(CCCNCc1cccc2ccccc12)CCCNCc1cccc2ccccc12.Cl [TCMDC-137905, Cl.CN(CCCNCc1cccc2ccccc12)CCCNCc1cccc2ccccc12]",difference of IC50 between 3D7 and PfSR25−,[4],none of the compounds tested were significantly different between the two strains
same,IC50,[5],230 nM
same,IC50,P. falciparum 3D7 [2]; [8],91.1 ± 18.4 nM
same,IC50,"P. falciparum 3D7 [2]; 3D7, read-out: IC50 nM 3D7, Table 2",91.1 nM
same,CC50 at 72 h,[6],5.55 µM
same,cytotoxic activity in HEK293 cells,HEK293 cells,exhibited cytotoxic activity in HEK293 cells
Melatotosil,action on melatonin in the cell cycle of P. falciparum 3D7,P. falciparum 3D7 [7],blocks the action of melatonin in the cell cycle of P. falciparum 3D7

# Reference: publication PMC11827156 (Malaria Journal, 2025)
